Data: paper PMC3304489 (Biochemical Journal, 2012)

System: MALT1
Experiment: Effect of buffer additives on MALT1 activity
Type: biochemical, human
Settings: 50 mM Hepes, 100 mM NaCl, 0.9 M sodium citrate, pH 7.5, supplemented with additive (Figure 2C and results not shown)
In short: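 Recombinant human MALT1, expressed in E. coli and Ni-NTA purified, used as full-length (150 nM) and as His-tagged catalytic domain (residues 329–566, 4 μM). Each was assayed in 50 mM Hepes, 100 mM NaCl, 0.9 M sodium citrate (pH 7.5) with the indicated additives. Experiments were repeated three times, and mean ± S.E.M. is reported.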

In the case of `O[C@@H](CS)[C@@H](O)CS` (racemic) [DTT, dithiothreitol], the “effect of buffer additive on the activity of MALT1 (in words)” value (“effect of buffer additive” for short) is reported as “activity was enhanced”.

In the case of `c1cnc2c(c1)ccc1cccnc12` [1,10-phenanthroline], the “effect of buffer additive” value is reported as “no substantial effect”.

In the case of `[Ca+2].[Cl-].[Cl-]` [CaCl2], the “effect of buffer additive” value is reported as “no substantial effect”.

`O=C(O)CN(CCN(CC(=O)O)CC(=O)O)CC(=O)O` [EDTA] was tested, and the “effect of buffer additive” value was “no substantial effect”.
